Results as given in ChEMBL document CHEMBL2424622, “Development of amino-pyrimidine inhibitors of c-Jun N-terminal kinase (JNK): kinase profiling guided optimization of a 1,2,3-benzotriazole lead” (Bioorg Med Chem Lett, 2013).

Key:
[1] = target: T1, Mitogen-activated protein kinase kinase kinase kinase 3 (Homo sapiens) (UniProt Q8IVH8); assay: Competitive binding affinity to MAP4K3 (unknown origin) at 10 uM in presence of ATP relative to control
T1 sequence (whole entry): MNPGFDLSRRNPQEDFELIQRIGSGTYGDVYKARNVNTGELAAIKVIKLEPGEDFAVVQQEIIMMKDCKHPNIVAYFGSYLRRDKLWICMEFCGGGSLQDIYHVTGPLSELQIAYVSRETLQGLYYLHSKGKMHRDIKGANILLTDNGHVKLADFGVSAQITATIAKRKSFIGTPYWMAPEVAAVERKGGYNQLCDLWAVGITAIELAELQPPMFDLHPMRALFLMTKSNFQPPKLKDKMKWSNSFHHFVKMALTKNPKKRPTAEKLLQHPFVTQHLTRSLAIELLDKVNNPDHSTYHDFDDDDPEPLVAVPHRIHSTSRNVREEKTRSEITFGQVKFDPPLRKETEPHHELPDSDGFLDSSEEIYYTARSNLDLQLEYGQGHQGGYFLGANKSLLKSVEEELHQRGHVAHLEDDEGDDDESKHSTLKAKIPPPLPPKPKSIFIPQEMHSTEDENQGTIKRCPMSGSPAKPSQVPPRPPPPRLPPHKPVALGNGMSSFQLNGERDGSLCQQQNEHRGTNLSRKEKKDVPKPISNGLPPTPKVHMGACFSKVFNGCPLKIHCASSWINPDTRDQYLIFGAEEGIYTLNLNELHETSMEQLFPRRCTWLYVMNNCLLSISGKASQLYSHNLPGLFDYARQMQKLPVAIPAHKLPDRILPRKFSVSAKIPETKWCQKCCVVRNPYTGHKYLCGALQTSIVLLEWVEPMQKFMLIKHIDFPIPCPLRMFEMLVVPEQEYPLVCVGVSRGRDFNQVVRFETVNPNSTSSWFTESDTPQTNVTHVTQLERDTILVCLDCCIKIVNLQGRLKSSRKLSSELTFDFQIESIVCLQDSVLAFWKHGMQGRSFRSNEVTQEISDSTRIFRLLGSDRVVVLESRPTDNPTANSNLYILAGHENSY

[2] = system: Mast/stem cell growth factor receptor Kit (Homo sapiens), P10721 [V559D,T670I]; assay: Competitive binding affinity to KIT V559D/T670I double mutant (unknown origin) at 10 uM in presence of ATP relative to control
[3] = target: T2, Serine/threonine-protein kinase Chk1 (Homo sapiens) (UniProt O14757); assay: Competitive binding affinity to CHEK1 (unknown origin) at 10 uM in presence of ATP relative to control
T2 sequence (whole entry): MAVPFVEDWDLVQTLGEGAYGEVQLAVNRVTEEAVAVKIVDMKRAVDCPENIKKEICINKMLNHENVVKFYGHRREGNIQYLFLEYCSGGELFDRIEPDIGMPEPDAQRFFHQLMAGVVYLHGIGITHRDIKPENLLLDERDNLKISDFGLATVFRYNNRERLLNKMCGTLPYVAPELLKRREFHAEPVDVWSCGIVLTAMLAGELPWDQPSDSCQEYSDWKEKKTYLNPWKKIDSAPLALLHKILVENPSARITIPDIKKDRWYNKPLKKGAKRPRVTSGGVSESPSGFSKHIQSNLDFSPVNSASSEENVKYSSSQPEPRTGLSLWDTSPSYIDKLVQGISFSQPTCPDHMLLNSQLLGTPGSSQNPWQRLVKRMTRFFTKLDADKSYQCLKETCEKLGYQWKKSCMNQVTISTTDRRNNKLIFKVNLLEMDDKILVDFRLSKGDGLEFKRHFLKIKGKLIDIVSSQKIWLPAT

[4] = target: Cyclin-dependent kinase 7 (Homo sapiens, UniProt P50613); assay: Competitive binding affinity to CDK7 (unknown origin) at 10 uM in presence of ATP relative to control
[5] = target: Mitogen-activated protein kinase 7 (Homo sapiens, UniProt Q13164); assay: Competitive binding affinity to ERK5 (unknown origin) at 10 uM in presence of ATP relative to control
[6] = system: Epidermal growth factor receptor (Homo sapiens), P00533 [G719C]; assay: Competitive binding affinity to EGFR G719C mutant (unknown origin) at 10 uM in presence of ATP relative to control
Method in brief: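 In vitro ATP-site competition binding assay, part of profiling against a diverse panel of 128 kinases. Each compound was tested at a single concentration of 10 µM. Kinome selectivity was summarized as S15 selectivity scores.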

[7] = target: T3, TGF-beta receptor type-1 (Homo sapiens) (UniProt P36897); assay: Competitive binding affinity to TGFBR1 (unknown origin) at 10 uM in presence of ATP relative to control
T3 sequence (whole entry): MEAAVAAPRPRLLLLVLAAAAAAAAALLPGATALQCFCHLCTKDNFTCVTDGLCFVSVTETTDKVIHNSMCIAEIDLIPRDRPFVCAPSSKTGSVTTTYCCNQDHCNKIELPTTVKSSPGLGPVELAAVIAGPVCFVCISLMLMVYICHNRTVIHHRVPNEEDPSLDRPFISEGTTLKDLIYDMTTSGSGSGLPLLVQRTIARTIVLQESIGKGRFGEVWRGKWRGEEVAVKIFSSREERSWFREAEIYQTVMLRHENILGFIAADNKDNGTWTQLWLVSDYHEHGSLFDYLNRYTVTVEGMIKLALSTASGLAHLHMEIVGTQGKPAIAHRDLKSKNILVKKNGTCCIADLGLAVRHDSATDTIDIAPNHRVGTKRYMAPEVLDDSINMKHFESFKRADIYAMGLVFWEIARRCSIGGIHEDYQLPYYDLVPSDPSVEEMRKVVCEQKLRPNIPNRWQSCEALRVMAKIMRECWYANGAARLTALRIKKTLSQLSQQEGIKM

[8] = target: Ribosomal protein S6 kinase alpha-1 (Homo sapiens, UniProt Q15418); assay: Competitive binding affinity to RPS6KA1 kinase domain 2 (unknown origin) at 10 uM in presence of ATP relative to control
[9] = target: Maternal embryonic leucine zipper kinase (Homo sapiens) (UniProt Q14680); assay: Competitive binding affinity to MELK (unknown origin) at 10 uM in presence of ATP relative to control
[10] = target: Serine/threonine-protein kinase 38-like (Homo sapiens) (UniProt Q9Y2H1); assay: Competitive binding affinity to NDR2 (unknown origin) at 10 uM in presence of ATP relative to control
Method in brief: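 In vitro ATP-site competition binding assay across a diverse panel of 128 kinases, with compound tested at a single concentration. Kinase selectivity scores (S15) were calculated from the panel profiles.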

Homo sapiens = species: Homo sapiens; assay: Competitive binding affinity to EGFR L747 to S752 deletion mutant, P753S mutant (unknown origin) at 10 uM in presence of ATP relative to control
[11] = target: Aurora kinase B (Homo sapiens) (UniProt Q96GD4); assay: Competitive binding affinity to AURKB (unknown origin) at 10 uM in presence of ATP relative to control
Method in brief: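 In vitro ATP-site competition binding assay across a diverse panel of 128 kinases, with each compound tested at a single concentration. Kinase binding is expressed relative to control.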

Sequence of Ribosomal protein S6 kinase alpha-1 (Q15418 whole entry, the tested form may be a part): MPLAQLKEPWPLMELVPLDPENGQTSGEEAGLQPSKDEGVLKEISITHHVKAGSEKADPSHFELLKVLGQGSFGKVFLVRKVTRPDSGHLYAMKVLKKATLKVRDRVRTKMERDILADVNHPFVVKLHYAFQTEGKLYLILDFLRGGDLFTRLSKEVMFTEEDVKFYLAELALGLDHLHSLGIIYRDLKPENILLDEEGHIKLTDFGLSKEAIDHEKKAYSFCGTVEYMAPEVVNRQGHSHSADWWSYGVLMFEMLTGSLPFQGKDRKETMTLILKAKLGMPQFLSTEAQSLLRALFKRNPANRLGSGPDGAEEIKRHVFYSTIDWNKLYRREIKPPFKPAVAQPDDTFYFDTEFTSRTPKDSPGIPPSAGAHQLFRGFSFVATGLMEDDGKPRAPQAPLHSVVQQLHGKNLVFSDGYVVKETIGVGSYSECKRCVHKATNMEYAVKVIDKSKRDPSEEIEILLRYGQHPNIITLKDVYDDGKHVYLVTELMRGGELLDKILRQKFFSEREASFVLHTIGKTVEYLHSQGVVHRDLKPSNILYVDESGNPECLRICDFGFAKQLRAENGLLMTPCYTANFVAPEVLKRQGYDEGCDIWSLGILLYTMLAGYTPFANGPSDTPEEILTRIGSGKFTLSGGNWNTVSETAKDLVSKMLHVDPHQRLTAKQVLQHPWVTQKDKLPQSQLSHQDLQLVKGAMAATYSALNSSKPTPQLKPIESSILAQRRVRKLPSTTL
Sequence of Epidermal growth factor receptor (Homo sapiens), P00533 [G719C] (P00533 whole entry G719C): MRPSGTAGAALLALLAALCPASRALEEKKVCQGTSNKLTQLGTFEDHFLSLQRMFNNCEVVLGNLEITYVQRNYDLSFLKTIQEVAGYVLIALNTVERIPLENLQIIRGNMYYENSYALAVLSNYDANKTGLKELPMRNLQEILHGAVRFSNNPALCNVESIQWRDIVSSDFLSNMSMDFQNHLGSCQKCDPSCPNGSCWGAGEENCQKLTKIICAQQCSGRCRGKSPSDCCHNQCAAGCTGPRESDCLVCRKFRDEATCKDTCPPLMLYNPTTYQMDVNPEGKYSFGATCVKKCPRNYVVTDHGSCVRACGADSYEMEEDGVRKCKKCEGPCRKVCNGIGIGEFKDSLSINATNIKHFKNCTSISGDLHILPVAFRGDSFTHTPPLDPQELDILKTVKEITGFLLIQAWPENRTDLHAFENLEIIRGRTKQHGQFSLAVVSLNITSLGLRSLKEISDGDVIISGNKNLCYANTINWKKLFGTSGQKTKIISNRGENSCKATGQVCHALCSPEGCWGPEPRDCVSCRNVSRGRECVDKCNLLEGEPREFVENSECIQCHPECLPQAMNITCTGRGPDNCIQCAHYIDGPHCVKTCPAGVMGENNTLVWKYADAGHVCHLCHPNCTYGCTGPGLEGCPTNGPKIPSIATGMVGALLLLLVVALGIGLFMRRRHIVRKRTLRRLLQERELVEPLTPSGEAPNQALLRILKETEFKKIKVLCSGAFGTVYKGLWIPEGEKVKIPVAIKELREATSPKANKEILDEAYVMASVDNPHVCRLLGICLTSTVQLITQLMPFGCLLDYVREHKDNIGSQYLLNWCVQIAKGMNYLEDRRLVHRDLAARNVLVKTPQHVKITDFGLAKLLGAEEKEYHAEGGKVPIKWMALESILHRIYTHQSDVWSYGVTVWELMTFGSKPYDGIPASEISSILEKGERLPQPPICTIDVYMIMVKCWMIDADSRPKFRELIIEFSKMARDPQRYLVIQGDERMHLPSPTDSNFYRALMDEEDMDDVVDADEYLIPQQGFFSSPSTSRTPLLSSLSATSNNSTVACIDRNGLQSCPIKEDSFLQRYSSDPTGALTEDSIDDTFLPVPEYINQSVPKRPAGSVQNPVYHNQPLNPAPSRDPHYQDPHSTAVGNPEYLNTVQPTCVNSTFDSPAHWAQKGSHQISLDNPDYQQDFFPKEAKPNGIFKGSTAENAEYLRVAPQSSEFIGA
Sequence of Mitogen-activated protein kinase 7 (Q13164 2-816 limits assumed): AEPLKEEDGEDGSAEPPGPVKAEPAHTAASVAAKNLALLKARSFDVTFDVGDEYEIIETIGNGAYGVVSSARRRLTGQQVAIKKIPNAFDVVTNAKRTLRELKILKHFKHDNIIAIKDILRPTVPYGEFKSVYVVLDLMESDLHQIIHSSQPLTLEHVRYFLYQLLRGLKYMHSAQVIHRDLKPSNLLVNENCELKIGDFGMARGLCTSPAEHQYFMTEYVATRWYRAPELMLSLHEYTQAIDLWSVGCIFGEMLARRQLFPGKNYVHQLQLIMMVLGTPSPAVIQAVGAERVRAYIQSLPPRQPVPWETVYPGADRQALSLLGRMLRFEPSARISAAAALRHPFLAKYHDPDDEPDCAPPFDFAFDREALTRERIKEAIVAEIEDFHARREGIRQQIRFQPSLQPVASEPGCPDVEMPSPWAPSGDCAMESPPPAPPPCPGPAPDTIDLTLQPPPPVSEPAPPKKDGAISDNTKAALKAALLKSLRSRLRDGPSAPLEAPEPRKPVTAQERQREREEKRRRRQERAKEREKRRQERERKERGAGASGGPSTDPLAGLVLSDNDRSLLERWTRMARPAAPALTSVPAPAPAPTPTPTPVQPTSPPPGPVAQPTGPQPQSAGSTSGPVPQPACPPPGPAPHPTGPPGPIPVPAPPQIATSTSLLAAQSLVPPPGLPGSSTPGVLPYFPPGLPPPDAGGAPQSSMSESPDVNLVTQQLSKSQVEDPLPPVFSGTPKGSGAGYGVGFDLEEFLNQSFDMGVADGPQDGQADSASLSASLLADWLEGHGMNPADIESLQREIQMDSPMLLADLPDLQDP
Sequence of Maternal embryonic leucine zipper kinase (Homo sapiens) (Q14680 whole entry, looked up): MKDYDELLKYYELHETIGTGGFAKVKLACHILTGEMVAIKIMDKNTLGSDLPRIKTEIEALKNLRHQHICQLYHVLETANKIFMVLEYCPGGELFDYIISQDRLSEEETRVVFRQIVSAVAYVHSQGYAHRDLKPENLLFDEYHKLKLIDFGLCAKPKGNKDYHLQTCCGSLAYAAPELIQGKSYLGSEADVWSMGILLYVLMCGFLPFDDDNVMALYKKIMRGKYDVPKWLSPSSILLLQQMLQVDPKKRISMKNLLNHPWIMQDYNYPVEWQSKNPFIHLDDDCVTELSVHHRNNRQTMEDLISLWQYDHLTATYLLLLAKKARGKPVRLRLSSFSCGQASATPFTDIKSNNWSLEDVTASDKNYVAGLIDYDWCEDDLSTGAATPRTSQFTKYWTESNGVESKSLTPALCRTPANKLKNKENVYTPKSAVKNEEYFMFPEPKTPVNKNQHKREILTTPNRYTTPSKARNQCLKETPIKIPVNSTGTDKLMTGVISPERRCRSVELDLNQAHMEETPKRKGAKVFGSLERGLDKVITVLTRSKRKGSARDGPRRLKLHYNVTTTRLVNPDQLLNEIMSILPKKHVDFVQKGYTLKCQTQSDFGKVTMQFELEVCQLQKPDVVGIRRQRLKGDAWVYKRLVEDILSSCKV
Sequence of Mast/stem cell growth factor receptor Kit (Homo sapiens), P10721 [V559D,T670I] (P10721 whole entry V559D/T670I): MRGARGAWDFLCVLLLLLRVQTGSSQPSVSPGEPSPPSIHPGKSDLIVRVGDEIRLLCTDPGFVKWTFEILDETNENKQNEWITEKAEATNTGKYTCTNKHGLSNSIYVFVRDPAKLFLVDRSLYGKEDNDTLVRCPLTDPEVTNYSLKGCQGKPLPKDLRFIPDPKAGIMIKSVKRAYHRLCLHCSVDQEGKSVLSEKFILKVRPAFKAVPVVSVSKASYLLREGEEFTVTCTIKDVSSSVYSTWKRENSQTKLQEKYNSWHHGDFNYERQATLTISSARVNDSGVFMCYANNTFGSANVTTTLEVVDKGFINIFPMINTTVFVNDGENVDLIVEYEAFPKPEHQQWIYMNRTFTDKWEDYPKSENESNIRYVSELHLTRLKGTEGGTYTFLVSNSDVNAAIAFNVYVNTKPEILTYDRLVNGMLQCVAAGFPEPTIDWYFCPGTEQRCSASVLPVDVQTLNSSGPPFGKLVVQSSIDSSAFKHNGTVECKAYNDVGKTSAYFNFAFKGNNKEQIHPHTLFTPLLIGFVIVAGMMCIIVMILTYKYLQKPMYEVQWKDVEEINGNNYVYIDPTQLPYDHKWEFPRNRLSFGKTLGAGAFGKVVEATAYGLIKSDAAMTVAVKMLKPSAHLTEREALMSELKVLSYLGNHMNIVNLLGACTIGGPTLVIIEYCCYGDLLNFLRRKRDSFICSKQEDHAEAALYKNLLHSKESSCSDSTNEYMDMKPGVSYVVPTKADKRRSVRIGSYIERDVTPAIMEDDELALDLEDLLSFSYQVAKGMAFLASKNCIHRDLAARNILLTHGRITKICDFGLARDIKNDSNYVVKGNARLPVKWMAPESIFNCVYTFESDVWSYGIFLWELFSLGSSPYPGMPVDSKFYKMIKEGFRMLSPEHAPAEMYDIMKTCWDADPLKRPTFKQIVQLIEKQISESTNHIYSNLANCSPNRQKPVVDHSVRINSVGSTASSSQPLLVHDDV
Sequence of Serine/threonine-protein kinase 38-like (Homo sapiens) (Q9Y2H1 2-464 limits assumed): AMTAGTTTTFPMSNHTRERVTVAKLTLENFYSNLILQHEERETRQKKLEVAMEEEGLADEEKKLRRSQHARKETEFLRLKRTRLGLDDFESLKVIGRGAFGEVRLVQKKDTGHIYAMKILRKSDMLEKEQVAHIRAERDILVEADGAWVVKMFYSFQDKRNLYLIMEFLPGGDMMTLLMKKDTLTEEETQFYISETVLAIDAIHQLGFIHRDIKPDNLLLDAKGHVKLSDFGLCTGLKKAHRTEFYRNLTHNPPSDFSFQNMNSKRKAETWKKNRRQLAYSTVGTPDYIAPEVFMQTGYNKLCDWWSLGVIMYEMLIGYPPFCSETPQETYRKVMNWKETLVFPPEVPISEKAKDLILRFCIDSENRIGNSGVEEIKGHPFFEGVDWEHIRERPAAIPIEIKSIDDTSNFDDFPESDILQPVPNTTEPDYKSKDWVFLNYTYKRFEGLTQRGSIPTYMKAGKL

O[C@H]1CC[C@H](Nc2nccc(-n3nnc4ccccc43)n2)CC1
inhibition [1]: < 50% | inhibition [2]: 74% | inhibition [3]: < 50% | inhibition [4]: 92% | inhibition [5]: 100% | inhibition [6]: < 50% | inhibition [7]: < 50% | inhibition [8]: 100% | inhibition [9]: 94% | inhibition [10]: < 50% | inhibition (Homo sapiens): < 50% | inhibition [11]: 68%

CS(=O)(=O)CCCOc1cccc2c1ccn2-c1ccnc(N[C@H]2CC[C@H](C(=O)N3CCC(O)CC3)CC2)n1
inhibition [4]: > 85% | inhibition [5]: > 85%

O[C@H]1CC[C@H](Nc2nccc(-n3ncc4ccccc43)n2)CC1
inhibition [1]: < 50% | inhibition [2]: 80% | inhibition [3]: < 50% | inhibition [4]: 81% | inhibition [5]: 79% | inhibition [6]: < 50% | inhibition [7]: < 50% | inhibition [8]: 100% | inhibition [9]: 74% | inhibition [10]: < 50% | inhibition (Homo sapiens): < 50% | inhibition [11]: < 50%

O[C@H]1CC[C@H](Nc2nccc(-c3n[nH]c4ccccc34)n2)CC1
inhibition [1]: 97% | inhibition [2]: 96% | inhibition [6]: < 50% | inhibition [7]: < 50% | inhibition [9]: 94% | inhibition [10]: 72% | inhibition (Homo sapiens): < 50% | inhibition [11]: 91%

O[C@H]1CC[C@H](Nc2nccc(-n3ccc4ccccc43)n2)CC1
inhibition [1]: < 50% | inhibition [2]: < 50% | inhibition [3]: < 50% | inhibition [4]: 83% | inhibition [5]: < 50% | inhibition [6]: < 50% | inhibition [7]: < 50% | inhibition [8]: 95% | inhibition [9]: < 50% | inhibition [10]: < 50% | inhibition (Homo sapiens): < 50% | inhibition [11]: < 50%
